Shown are actives, neighbours in structure and some others; about 1.1% of the full set was active somewhere.
procasp3 activ = activators of human procaspase-3; activation, % at 8.5 µM; 330,000 tested, 0.11% active; recombinant procaspase-3 D3A, Ac-DEVD-pNA absorbance 405 nm;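 active = activation above the mean of all tested compounds plus 3 SD, cut at about 21% in these data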;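 also: 0% = DMSO alone and 100% = DMSO wells spiked with extra 5 µM PC-3 D3A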
Target sequence (P42574 whole entry D9A/D28A/D175A): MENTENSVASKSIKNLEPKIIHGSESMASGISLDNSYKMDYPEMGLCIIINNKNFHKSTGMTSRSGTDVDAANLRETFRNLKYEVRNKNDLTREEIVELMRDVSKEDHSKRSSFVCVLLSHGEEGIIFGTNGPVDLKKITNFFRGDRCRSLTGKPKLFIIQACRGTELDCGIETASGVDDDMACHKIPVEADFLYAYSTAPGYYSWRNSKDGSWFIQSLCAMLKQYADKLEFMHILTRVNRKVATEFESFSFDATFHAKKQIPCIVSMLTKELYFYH
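System: Procaspase-3 D3A mutant. Medium: Zinc-free 300 mM NaCl, 50 mM HEPES, 0.01% Triton X-100. Schedule: 1 h preincubation plus 2 h reaction at 25 °C. Measured by: 405 nm absorbance of p-nitroaniline, reads at 0 and 120 min. Read-out: percent activation relative to control range.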
CaV13 ICDI inh = Primary screen for inhibitors of IQ motif and Ca2+-dependent inactivation inhibitor domain binding in CACNA1D, Förster resonance energy transfer in living cells, …; HEK cells, CFP/YFP FRET ICDI-IQ, plate reader, 10 min; percent FRET-ratio fall versus neutral wells; inhibition, % at 12.3 µM; 340,000 tested, 0.098% active; AID 743397;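 active = mean replicate inhibition of at least 30% and at least 1% of replicates passing that level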;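 also: 0% = median of the neutral control wells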
procasp7 counter = counter-screen for procaspase-3 activators: activators of human procaspase-7. P55210. recombinant procaspase-7, Ac-DEVD-pNA absorbance 405 nm; D23A/D198A/D206A triple mutant, cannot self-cleave; scale: DMSO 0, 5 µM enzyme 100. activation, % at 8.5 µM. 330,000 tested, 0.093% active;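 active = percent activation above the screen-wide mean plus 3 SD, cut at about 25% in these data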
Target sequence (P55210 whole entry D23A/D198A/D206A): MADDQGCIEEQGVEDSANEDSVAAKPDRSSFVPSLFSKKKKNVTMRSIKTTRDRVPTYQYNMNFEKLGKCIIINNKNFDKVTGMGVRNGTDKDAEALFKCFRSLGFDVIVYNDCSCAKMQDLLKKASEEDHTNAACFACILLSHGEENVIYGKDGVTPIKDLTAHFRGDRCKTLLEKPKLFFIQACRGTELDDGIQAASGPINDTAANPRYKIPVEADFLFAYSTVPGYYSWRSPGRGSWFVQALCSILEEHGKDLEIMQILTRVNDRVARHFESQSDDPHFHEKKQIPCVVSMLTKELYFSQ
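Assay system: Uncleavable procaspase-7 mutant enzyme | Input: 2 µM procaspase-7 mutant as dispensed | Timing: 1 h compound preincubation, 2 h substrate cleavage, 25 °C | Repeats: One well per compound | Control set: DMSO wells as 0%, DMSO with 5 µM added PC-7 as 100% | Technique: Epi-absorbance of released pNA at 405 nm, two timepoints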
T cell modulator = T cell immune modulators affecting CD8 T cell-vesicle binding | 2C CD8+ T cell-vesicle binding, flow cytometry; hits give low values | response (vesicle binding), % at 7 µM | 330,000 tested, 0.068% active | AID 2052;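 active = response, share of CD8 T cells binding vesicles, and their 90th percentile fluorescence all below set limits, cut at about 80% in these data, passing the limit was not always enough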;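 also: values below 100% mean blocked vesicle binding to the CD8+ T cells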
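System: murine 2C transgenic CD8+ T lymphocytes; also added: QL9-loaded Drosophila micro-vesicles; times: binding 1.5 h at 37 °C; measured by: flow cytometry, PE anti-B7-1 (FL2) versus Alexa647 anti-CD8 (FL8), PFA-fixed; control set: Peptide-free naked vesicles (low) and QL9 vesicles with 0.7% DMSO vehicle (high)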
GRK2 inh = inhibitors of human GRK2 displacing RNA aptamer; P25098; bead flow cytometry, FAM-aptamer displacement from GRK2; inhibition of aptamer binding, % at 10 µM; 330,000 tested, 0.59% active;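 active = inhibition of aptamer binding above 40%, roughly 3 SD of noise, on plates passing a quality check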;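 also: median bead fluorescence of bound FAM aptamer so fluorescent compounds give negative values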
aDG glyco up = increases alpha dystroglycan glycosylation; AID 624168; 360,000 tested, 0.22% active; Pro5-aDG cells, alpha-DG glycosylation AlphaScreen (IIH6); 0% Pro5, 100% B10-LARGE cell signal; activation, % at 10 µM;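 active = activation of at least 8% versus controls, or a plate z-score of at least 8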;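 also: Pro5 are CHO cells carrying HIG-tagged alpha-DG that lacks glycosylation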
GRK2 inh confirm = human GRK2 inhibition confirmation, cherry pick 1; shares compounds with GRK2 inh; bead-bound GRK2, FAM-aptamer displacement, flow cytometry; aptamer displacement, % at 10 µM; 2,000 tested, 4% active;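 active = aptamer displacement above 40%, near three times the noise of non-fluorescent compounds, on plates passing quality checks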;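 also: negative values mostly reflect intrinsic compound fluorescence rather than true enhancement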
Aptamer quench = fluorescent aptamer quenching in GRK2 counter-screen dose response; fluorescence change (kMESF span), kMESF (concentration not given with the values); shares compounds with GRK2 inh; Fluorescent RNA aptamer beads, flow cytometry; hits give high values; 110 tested, under 10 active;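 active = compounds whose bead fluorescence drops by more than 37 kMESF across the dose range, marking them as dye quenchers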
FAM quench CP1 = quenches fluorescent RNA aptamer, GRK2 hit artifact; shares compounds with GRK2 inh; 2,000 tested, under 10 active; fluorescence response (% of DMSO), % at 10 µM; AID 504580; Carboxyfluorescein RNA aptamer on beads, flow cytometry quenching; hits give low values;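 active = compounds that quench the bead-bound fluorescent RNA probe, cutting fluorescence to under half of the solvent control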;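 also: counterscreen run without GRK2 so only probe quenching by compound is measured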
GRK2 confirm 2 = human GRK2 inhibition confirmation, cherry pick 2; inhibition of aptamer binding, % at 10 µM; shares compounds with GRK2 inh; bead-bound GRK2, FAM-aptamer displacement, flow cytometry; 360 tested, under 10 active;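 active = inhibition of aptamer binding above 40%, about triple the noise seen with nonglowing compounds, on plates passing quality control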;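 also: negative values mostly come from compounds that fluoresce themselves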
FAM quench SP = counter-screen for GRK2 binding hits: quenchers of fluorescent RNA aptamer; shares compounds with GRK2 inh; carboxyfluorescein RNA aptamer beads, flow cytometry quenching; hits give low values; fluorescence response vs DMSO, % at 10 µM; 360 tested, under 10 active; AID 588494;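 active = response vs DMSO under 50%, meaning signal dropped by over half, treated as fluorescence quencher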;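 also: labelled aptamer on streptavidin beads without GRK2 as a quench counter-screen; 100% = bead fluorescence of DMSO wells and lower means quenching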
* marks the source's active call; other numbers are inactive results; i = inactive; ? = inconclusive; · = not tested or not shown.

SMILES	procasp3 activ	CaV13 ICDI inh	procasp7 counter	T cell modulator	GRK2 inh	aDG glyco up	GRK2 inh confirm	FAM quench CP1	others
CCOc1ccc(NC(=O)C2CCCN2S(=O)(=O)c2ccc3c(c2)C(C)(C)C(=O)N3C)cc1 (stereo not drawn)	-8	-4	4	450	48*	4	2	96
CC(=O)c1cccc(NC(=O)c2c(C)nn(-c3ccccc3)c2Cl)c1	4	-5	-2	166	0	0	2	84
CCN(CC)CCCN=C1N[C@@H](c2cccc(F)c2)C(C(=O)OC)=C(C)N1Cc1ccccc1	2	-11	-1	224	51*	1	·	·	GRK2 confirm 2=1;FAM quench SP=100
CCNC(=O)N1CCOCC1	-2	-4	-1	546	45*	0	-6	100
COCc1[nH]nc2c1C(c1ccc(F)cc1)N(c1ccc(OC)cc1)C2=O (stereo not drawn)	·	-4	·	·	·	·	·	·
O=C(CCc1ccccc1)Nc1nc2n(n1)C(c1ccc(Cl)cc1)CC(=O)N2 (stereo not drawn)	-4	·	5	899	100*	0	-3	95
CN(C)c1ccc(CNC(=O)CCS(=O)(=O)c2ccc3c(c2)n(C)c(=O)c(=O)n3C)cc1	2	·	5	i	60*	0	19	98	GRK2 confirm 2=32;FAM quench SP=101
COc1cc(OC)cc(-c2c(-c3cccs3)c3cc(-c4cnc(OC)nc4)ccc3n2C)c1	0	-5	7	292	68*	0	-7	105
COc1ccccc1Cc1c(-c2ccc(Cl)cc2)nc2ccc(C)cn12	·	-7	·	·	·	·	·	·
CCOC(=O)C1=C(CS(=O)(=O)c2ccccc2)NC(=O)NC1c1ccc(OC)c(OC)c1 (stereo not drawn)	-1	-6	0	162	40	0	1	101
Cc1cc(N2CCN(C(=O)OC(C)(C)C)C[C@H]2C)ccc1N1CC[C@@H](O)C1	·	-9	·	·	·	·	·	·
COc1ccc(-c2nn(-c3ccccc3)cc2CNCc2cccnc2)c(F)c1	-9	-2	3	323	47*	0	-4	101
Cc1cnc(C(=O)OCC(=O)c2ccc(C)s2)cn1	3	-2	1	332	45*	0	-1	103
CC(=O)NCCOC(=O)Nc1sc(=S)n(C)c1C	-5	-4	0	482	3	0	·	·
Cc1cnc(C(=O)OCC(=O)N(Cc2ccccc2)C(C)C)cn1	-3	-4	11	125	42*	0	5	97
OC(c1ccccc1)(c1ccccc1)C1CCN(CCCOc2ccc(-c3ccncc3)cc2)CC1	·	-10	·	·	·	·	·	·
CO[C@@H]1[C@H](O)CC[C@]2(O)CN(c3ccc(F)cc3)[C@](C)([C@H](O)CC=C(C)C)[C@@H]12	·	-4	·	·	·	·	·	·
CN(C(=O)COC(=O)c1ccccc1NCc1ccco1)c1c(N)n(Cc2ccccc2)c(=O)[nH]c1=O	4	-6	-4	358	3	0	·	·
NS(=O)(=O)c1ccc(NC(=O)CN2CCN(S(=O)(=O)/C=C/c3ccccc3)CC2)cc1	7	-4	3	160	54*	0	6	101
O=S(=O)(NCc1ccc(F)cc1)c1ccc(-c2cnc(C3CC3)o2)cc1	2	-5	3	220	51*	0	6	99
CC(=O)CCN1C(=O)NC2(CCCc3ccccc32)C1=O (stereo not drawn)	5	-5	5	775	58*	0	·	·	GRK2 confirm 2=-33;FAM quench SP=99
COc1cccc(C=Nc2ccc(N3CCOCC3)cc2)c1O	-4	18	-15	178	3	0	·	·
COc1ccccc1NC(=O)Cn1cc(C(=O)C2CC2)c2ccccc21	0	-6	-2	0	3	0	·	·
CCNc1nc(NCC)n2c(SCC(=O)Nc3ccc(C)c(C)c3)nnc2n1	10	-7	-2	482	78*	1	57*	155	Aptamer quench=-6.6
COCc1cc(CN(C)C(=O)c2oc3c(F)cccc3c2C)[nH]n1	1	-15	4	368	1	0	·	·
SMILES	procasp3 activ	CaV13 ICDI inh	procasp7 counter	T cell modulator	GRK2 inh	aDG glyco up	GRK2 inh confirm	FAM quench CP1	others
COc1ccc(OC)c(S(=O)(=O)NCC2CCN(C(=O)C(=O)c3cccs3)CC2)c1	·	-10	·	·	·	·	·	·
CC(=O)Nc1ccc2c(c1)OCCO2	13	·	6	133	2	0	·	·
CC(C)N(C)C(=O)C(=O)c1cccn1-c1cccc(Cl)c1C#N	5	0	4	254	0	0	·	·
C=C(C)C(=O)Nc1cccc(C2=NOC3(C2)C[C@@H](C(N)=O)N(C(=O)CCCCC)C3)c1 (stereo partly drawn)	3	-5	-1	642	98*	·	90*	99	Aptamer quench=-0.2
O=C(Nc1nc(-c2ccccn2)cs1)C1COc2ccccc2O1 (stereo not drawn)	15	-5	2	499	1	0	·	·
CN(C)CCNc1c2c(nc3ccccc13)CCC2	2	-20	-8	488	0	0	·	·	GRK2 confirm 2=4;FAM quench SP=100
CC(C)NC(=O)NC(=O)COC(=O)/C=C/c1ccccc1[N+](=O)[O-]	4	3	2	459	100*	0	1	102
COc1ccc(Cn2c(=O)sc3ccccc32)cc1	0	-5	-1	330	3	0	·	·
COc1ccc(OC)c(C2=NO[C@@H]3C(=O)N(c4cc(Cl)ccc4OC)C(=O)[C@H]23)c1	1	-4	5	187	2	0	·	·	GRK2 confirm 2=5;FAM quench SP=?

Screens as filed in PubChem BioAssay.
